The values that follow come from ChEMBL document CHEMBL4382230, “Structure-activity relationships, biological evaluation and structural studies of novel pyrrolonaphthoxazepines as antitumor agents” (Eur J Med Chem, 2019).

As a reminder, the pIC50 is the IC50 on a negative log10 scale, so that one unit is a factor of ten. As usually defined, the solubility is the concentration that dissolves in the medium under given conditions.

Series [1] concerns HL-60. The series can be described thus: Cytotoxicity against human HL60 cells assessed as reduction in cell viability after 72 hrs by alamar blue assay. It counts as functional, cell-based. Particulars: HL-60, 72 h. Put shortly:
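HL-60 at 300,000 cells/ml treated in triplicate with compound or vehicle (0.1% v/v DMSO) for 72 h. Cells then incubated in 10% (v/v) AlamarBlue and fluorescence read at excitation 544 nm, emission 590 nm. IC50 is the mean of at least three separate determinations.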
For orientation: The colour change of resazurin is a common sign of viable cells or microbes.

Another series has as its system GISTT1. Kind of series: Cytotoxicity against human GISTT1 cells assessed as reduction in cell viability at 1 uM after 48 hrs by alamar blue assay. In kind it is functional, cell-based. Put shortly: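 GIST-T1 seeded at 4000 cells/well, exposed to 1 or 10 μM for 48 h; viability read by AlamarBlue.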
Series [2] concerns HL-60. Kind of series: Cell cycle arrest in human HL60 cells assessed as accumulation of cells at G2/M phase at 10 uM after 24 hrs by propidium iodide staining-based flow cytometric analysis. In kind it is functional. Put shortly: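 HL-60 exposed to 10 μM for 24 h, vehicle 0.1% DMSO. Cells plated at 2×10^5 cells/mL, stained in PBS with 0.1% sodium citrate, 0.1% NP40 and propidium iodide for 30 min at room temperature in the dark. DNA content by flow cytometry; G2/M fraction reported.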

In series [3] the test system is NIH3T3. Kind of series: Cytotoxicity against mouse NIH/3T3 cells after 48 hrs by MTT assay. It counts as cell-based. Particulars: NIH3T3, 48 h. An outline of the steps: (§1)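 Cells seeded at 12,000 to 17,000 per well depending on line, incubated overnight, then given serial dilutions of ligand for 48 h. MTT at 2.5 mg/mL added for 4 h at 37 °C, formazan solubilized overnight (10% SDS, 45% dimethylformamide, pH 5.5), absorbance read at 595/690 nm. IC50 from log-dose response curves; mean ± SE of three independent assays.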
On the technique in general: Tetrazolium assays rely on reduction of a dye to a coloured formazan, in cell work by metabolically active cells.

In series [4] the test system is NIH3T3. The series can be described thus: Cytotoxicity against mouse NIH/3T3 cells harboring MDR G185 after 48 hrs by MTT assay. It counts as functional, cell-based. Particulars: NIH3T3, 48 h. Put shortly:
as §1

The next series deals with A2780. Kind of series: Cytotoxicity against human A2780 cells after 48 hrs by MTT assay. In kind it is functional, cell-based. The note with it: A2780, 48 h. Put shortly:
as §1

Series [5] in a line: Ratio of IC50 for human A2780AD cells to IC50 for human A2780 cells. It counts as functional. Put shortly:
(§2)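 Relative resistance: IC50 in the P-gp overexpressing resistant line divided by IC50 in the parental line. Both IC50s came from the 48 h MTT assay (serial dilutions, absorbance at 595/690 nm, log-dose response curves, three independent assays).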

Series [6] in a line: Ratio of IC50 for mouse NIH/3T3 cells harboring MDR G185 to IC50 for mouse NIH/3T3 cells. Put shortly:
as §2

Series [7] can be described thus: Cytotoxicity against human A2780AD cells after 48 hrs by MTT assay. In kind it is functional, cell-based. An outline of the steps: as §1
Series [8] deals with T1, Tubulin (Homo sapiens) (UniProt P68371+Q9H4B7+P0DPH7+P68366+Q13509+Q71U36+P04350+Q3ZCM7+P07437+P68363+Q9BQE3+Q6PEY2+Q13885+Q9BVA1+Q9BUF5). Kind of series: Displacement of podophyllotoxin from tubulin (unknown origin) by ultracentrifugation method. In kind it is protein-complex assay.
A short description of series [9]: Apparent solubility of compound in sodium phosphate buffer at 15 uM after 20 mins. In kind it is physicochemical.
Series [10] addresses T1, Tubulin (Homo sapiens). The series can be described thus: Binding affinity to tubulin (unknown origin) by analytical ultracentrifugation.
Series [11] deals with T1, Tubulin (Homo sapiens). Kind of series: Inhibition of tubulin (unknown origin) polymerization at 27.5 uM measured over 70 mins by turbidity method. In kind it is protein-complex assay. An outline of the steps: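 Tubulin at 25 µM in GAB buffer (10 mM sodium phosphate, 30% glycerol, 1 mM EGTA, 6 mM MgCl2, 1 mM GTP, pH 6.7) with 27.5 µM compound or DMSO vehicle. Turbidity is read at 355 nm for 70 min at 37 °C. Data are normalized to the initial stable absorbance plateau to correct for compound absorbance.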

Another series concerns A549. The series can be described thus: Cytotoxicity against human A549 cells assessed as reduction in cell survival at 0.1 to 10 uM after 18 hrs by MTT assay. It counts as functional, cell-based. An outline of the steps:
(§3)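 Seeded at 2,500 cells/well in medium with 10% serum. After adhesion, exposed to 0.1, 1 and 10 μM in medium with 5% serum for 18 h. Medium then replaced with fresh medium containing 1.2 mM MTT for 4 h; formazan dissolved in DMSO, absorbance at 540 nm. Results given as % of basal response.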

The test system of another series is B16-F1. Kind of series: Cytotoxicity against mouse B16-F1 cells assessed as reduction in cell survival at 0.1 to 10 uM after 18 hrs by MTT assay. In kind it is functional, cell-based. Put shortly:
as §3

In series [12] the test system is NB-4. The series can be described thus: Induction of differentiation in human NB4 cells at 500 nM after 24 hrs in presence of ATRA by CD11c staining-based flow cytometric analysis. In kind it is functional, cell-based. An outline of the steps: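 NB4 exposed to 0.5 μM compound together with 1 μM ATRA for 24 h. Cells stained with PE-conjugated CD11c (mouse IgG1-PE control) for 1 h at 4 °C in the dark, washed, resuspended in PBS with propidium iodide (0.25 μg/mL), then analysed by flow cytometry. Biological triplicates, mean ± S.E.M.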

The next series relates to PC-9. Kind of series: Cytotoxicity against human PC9 cells assessed as reduction in cell survival at 0.1 to 10 uM after 18 hrs by MTT assay. In kind it is functional, cell-based. Put shortly:
as §3

The test system of series [13] is HCC827. The series can be described thus: Cytotoxicity against human HCC827 cells assessed as reduction in cell survival at 0.1 to 10 uM after 50 to 60 hrs by MTT assay. In kind it is functional, cell-based.
A further series deals with B16-F10. Kind of series: Cytotoxicity against mouse B16F10 cells assessed as reduction in cell survival at 0.1 to 10 uM after 18 hrs by MTT assay. It counts as functional, cell-based. An outline of the steps:
as §3

Series [14] relates to HCC827. Kind of series: Cytotoxicity against human HCC827 cells assessed as reduction in cell survival at 0.1 to 10 uM after 18 hrs by MTT assay. In kind it is functional, cell-based. Put shortly:
as §3

Series [15] relates to NB-4. Kind of series: Cell cycle arrest in human NB4 cells assessed as accumulation of cells at G1 phase after 24 hrs by propidium iodide staining-based flow cytometric analysis. It counts as functional. Put shortly:
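NB4 cultured at 37 °C, 5% CO2 in RPMI-1640 with 10% heat-inactivated FBS. Treated at 50 and 100 nM, 1 and 10 μM for 24 h. Cells fixed/permeabilized in 70% ethanol overnight at 4 °C, then given RNase and 20 μg/ml PI for 30 min. Doublets excluded, 20,000 events per sample; cell-cycle phase distribution analysed.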
On the technique in general: A flow cytometer gives signals particle by particle.

A short description of series [16]: Solubility of compound in pH 7.4 aqueous solution after 12 hrs by HPLC analysis. In kind it is physicochemical. Put shortly: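 Water solubility at pH 7.4 measured by HPLC analysis.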

pIC50: −log10 of the molar value. ≈ marks a conversion by molar mass, not a printed value. Calls of active or inactive are those of the source. The rule behind the calls is not given here.

Regarding `CN(C)C(=O)OC1=C(c2cccc3cccnc23)Oc2cc3ccccc3cc2-n2cccc21`, the pIC50 in the series on HL-60 [1] is 6.52. Moreover, the result in the series on GISTT1 was Active.

In the case of `CCN(CC)CCCC(C)NC(=O)OC1=C(c2cccc3ccccc23)Oc2cc3ccccc3cc2-n2cccc21` (configuration not stated), the result with HL-60 [2] was Active.

For the molecule `O=C1c2cccn2-c2cc3ccccc3cc2OC1c1cccc2ncccc12` (configuration not stated), the pIC50 in the series on HL-60 [1] is 5.56.

As for `COc1cc2c(c(OC)c1OC)-c1ccc(OC)c(=O)cc1[C@@H](NC(C)=O)CC2` [COLCHICINE], the negative logarithm of the IC50 (pIC50) with NIH3T3 [3] is 7.60; with NIH3T3 [4] it was 5.95; in the series on A2780 it was 7.88; in series [7] it was 6.30. Also, the results for the “Ratio IC50” value in series [5] and in series [6] were 38.2 and 44.7, respectively.

Regarding `CCN(CC)CCCC(C)NC(=O)OC1=C(c2cccc3cccnc23)Oc2cc3ccccc3cc2-n2cccc21` (configuration not stated), the negative logarithm of the IC50 (pIC50) with NIH3T3 [3] was 5.64; in the series on NIH3T3 [4], 5.60; in the series on A2780 it was 5.72; in [7], 5.87. In addition, the result with HL-60 [2] was Active. Also, the inhibition result at Tubulin (Homo sapiens) [8] and on Tubulin (Homo sapiens) [11] was “Active” each time. The solubility at 20 min, 15 µM in series [9] worked out at 2.89 µM (≈ 1.62 µg/mL). The “Ratio IC50” value in series [5] came out at 0.71; in series [6] it was 1.08. The molecule also showed a Kb on Tubulin (Homo sapiens) [10] of 114 ×10⁷ /M.

For the molecule `CC(=O)OC1=C(c2cccc3cccnc23)Oc2cc3ccccc3cc2-n2cccc21`, the pIC50 was 7.47 in the series with NIH3T3 [3]; 6.58 in the series on HL-60 [1]; 7.17 with NIH3T3 [4]; 7.12 in the series on A2780; 7.10 in series [7]. The outcome with HL-60 [2], with A549, with B16-F1, in the series on NB-4 [12], with PC-9 and in the series on GISTT1 was Active. In addition, the result in the series with B16-F10 and in the series on HCC827 [14] was Active. Also, the inhibition entry at Tubulin (Homo sapiens) [8] and at Tubulin (Homo sapiens) [11] was “Active” each time. Also, the solubility at 20 min, 15 µM in series [9] came out at 0.36 µM (≈ 0.151 µg/mL). The entries for the “Ratio IC50” value in series [5] and in [6] were 1.03 and 2, respectively. Moreover, in the series on HCC827 [13], the outcome was inactive. Besides, the Kb at Tubulin (Homo sapiens) [10] came to 115 ×10⁷ /M. For the same molecule, in the series on NB-4 [15], the Activity result is “Dose-dependent effect”.

In the case of `CC[C@]1(O)C[C@@H]2CN(CCc3c([nH]c4ccccc34)[C@@](C(=O)OC)(c3cc4c(cc3OC)N(C)[C@H]3[C@@](O)(C(=O)OC)[C@H](OC(C)=O)[C@]5(CC)C=CCN6CC[C@]43[C@@H]65)C2)C1` [VINBLASTINE], the negative logarithm of the IC50 (pIC50) in the series on NIH3T3 [3] is 9.00; in the series with NIH3T3 [4] it was 7.15; with A2780 it was 9.30; in [7] it was 7.36. Besides, the results for the “Ratio IC50” value in series [5] and in [6] were 88 and 70.4, respectively.

On to `CC(=O)NC1=C(c2cccc3ccccc23)Oc2cc3ccccc3cc2-n2cccc21`, for which, in the series with HL-60 [2], the outcome was Active.

In the case of `CC(=O)OC1=C(c2cnc3ccccc3c2)Oc2cc3ccccc3cc2-n2cccc21`, in the series on HL-60 [2], the outcome was Active. The outcome in the series with A549, in the series with B16-F1, in the series with PC-9, in the series with HCC827 [13], with B16-F10 and in the series with HCC827 [14] was inactive. In addition, the pIC50 in the series with HL-60 [1] is 5.19.

For the molecule `CCc1ccc2cccc(C3=C(OC(=O)N(CC)CC)c4cccn4-c4cc5ccccc5cc4O3)c2n1`, the result with HL-60 [2] was Active.

For `O=C1c2cccn2-c2cc3ccccc3cc2OC1c1cccc2cccnc12` (configuration not stated), the pIC50 in the series on HL-60 [1] is 5.97.

For the molecule `CCN(CC)C(=O)OC1=C(c2cccc3cccnc23)Oc2cc3ccccc3cc2-n2cccc21`, the pIC50 in the series on HL-60 [1] is 5.34.

Consider `CC(=O)O[C@H]1C(=O)[C@@]2(C)[C@H]([C@H](OC(=O)c3ccccc3)[C@]3(O)C[C@H](OC(=O)[C@H](O)[C@@H](NC(=O)c4ccccc4)c4ccccc4)C(C)=C1C3(C)C)[C@]1(OC(C)=O)CO[C@@H]1C[C@@H]2O` [PACLITAXEL], for which the pIC50 is 7.60 in the series on NIH3T3 [3], 5.31 in the series on NIH3T3 [4], 8.48 in the series on A2780 and 6.15 in [7]. In addition, the “Ratio IC50” value in series [5] was determined as 212.12; in [6] it was 195.

As to `CC(=O)OC1=C(c2cccc3cnccc23)Oc2cc3ccccc3cc2-n2cccc21`, the negative-log IC50 (pIC50) was 6.43 in the series on NIH3T3 [3], 6.06 in the series with NIH3T3 [4], 6.52 in the series on A2780 and 6.09 in [7]. Further, the inhibition result at Tubulin (Homo sapiens) [8] and at Tubulin (Homo sapiens) [11] was “Active” throughout. In series [9], the solubility at 20 min, 15 µM came to 0.22 µM (≈ 0.0921 µg/mL). The “Ratio IC50” value worked out at 2.69 in series [5] and 2.33 in [6]. At Tubulin (Homo sapiens) [10], this molecule displayed a Kb of 16 ×10⁷ /M.

Molecule `COC(=O)Nc1nc2ccc(C(=O)c3cccs3)cc2[nH]1` [NOCODAZOLE] registered a solubility at 12 h in [16] below 1000 µg/mL.
